Assay outcomes as filed in PubChem.
In the library only some 3.9% were active in any assay of this set; here they are far more common.
tim23-1 inh = growth inhibitors of tim23-1 mutant yeast, primary screen, luminescence, uHTS; S. cerevisiae tim23-1 growth, BacTiter-Glo luminescence, 24 h; inhibition, % at 20 µM; AID 463212, 2010; 330,000 tested, 1.3% active;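 active = growth inhibition of the mutant yeast at or above 50%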;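 note: temperature-sensitive mutant grown at 25 °C; plate controls were DMSO-treated mutant yeast for no effect and medium wells lacking yeast for full effect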
CHOP UPR activ = activators of apoptotic CHOP UPR arm, primary screen, cell-based, CHO-CHOP luciferase reporter, luminescence, uHTS; UPR activation; percent of tunicamycin response over DMSO baseline; activation, % at 10 µM; 330,000 tested, 0.34% active;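 active = at 10 µM dose, activation of 40% or more, normalized to positive control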;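 note: 100% = tunicamycin at 10 µg/mL and 0% = DMSO alone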
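System: CHO CHOP reporter cells. Amount: 500 cells per well. Buffer or medium: F12 medium, 10% FBS. Compound dosing: one dose, 10 µM in 0.5% DMSO. Incubation: 6 h compound exposure at 37 °C after overnight seeding. Technique: Steady-Glo luciferase luminescence. Benchmarks: tunicamycin and DMSO controls.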
tim10-1 inh = growth inhibitors of tim10-1 mutant yeast, primary screen, luminescence, uHTS | S. cerevisiae tim10-1 ts strain growth, BacTiter-Glo, 24 h | 330,000 tested, 2.2% active | inhibition, % at 20 µM;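 active = inhibition of at least 40%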;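 note: mutant grown at 25 °C; 0% = DMSO wells with yeast and 100% = wells holding no yeast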
TIM10 inh = growth inhibitors of isogenic TIM10 control yeast, primary screen, counter-screen for tim10-1 yeast inhibitor project, luminescence, uHTS; 330,000 tested, 1.4% active; S. cerevisiae TIM10 strain growth, BacTiter-Glo luminescence, 24 h; inhibition, % at 10 µM;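 active = inhibition of 40% or more at the single tested concentration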;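 note: wild-type TIM10 isogenic control strain grown at permissive 25 °C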
XBP1 UPR activ = activators of adaptive XBP1 UPR arm, primary screen, cell-based, CHO-XBP1 luciferase reporter, luminescence, uHTS. IRE1-XBP1 UPR activation; percent of tunicamycin response, DMSO as zero. activation, % at 20 µM. 330,000 tested, 0.33% active;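 active = versus positive control, 20 µM dose yields 30% or more activation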;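 note: 100% = tunicamycin at 10 µg/mL and 0% = DMSO only wells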
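Material – CHO cell line with stable XBP1 luciferase reporter · Buffer or medium – F12 plus 10% FBS · Compound – single point, 20 µM final compound, 1% DMSO · Schedule – 16-18 h cell attachment at 37 °C, then 6 h compound exposure · Signal – Steady-Glo luminescence read · Benchmarks – high control tunicamycin 10 µg/mL final, low control DMSO vehicle only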
tim10-1 conf = growth inhibitors of tim10-1 mutant yeast, confirmation, single concentration, luminescence, S. cerevisiae; shares compounds with tim10-1 inh; S. cerevisiae tim10-1 ts strain growth, BacTiter-Glo, 24 h; inhibition, % at 20 µM; 7,400 tested, 56% active;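 active = inhibition of yeast growth at or above a set limit in either of two repeat tests at 20 µM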;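 note: tim10-1 mutant grown at permissive 25 °C to find synthetic lethal compounds; 0% = DMSO yeast wells and 100% = medium wells without yeast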
tim10 confirm = growth inhibitors of wild-type TIM10 yeast, confirmation, counter-screen for tim10-1 synthetic lethality project, single concentration, luminescence, S. cerevisiae; 4,600 tested, 63% active; S. cerevisiae tim10 strain growth, BacTiter-Glo luminescence, 24 h; shares compounds with TIM10 inh; inhibition, % at 10 µM; AID 463215, 2010;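 active = inhibition of yeast growth at or above a set limit in either of two replicates at 10 µM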;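 note: this counterscreen used the strain with wild-type TIM10; 0% = yeast with DMSO and 100% = medium wells lacking yeast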
* = called active by the depositor; · = not tested or not shown.

SMILES | tim23-1 inh | CHOP UPR activ | tim10-1 inh | TIM10 inh | XBP1 UPR activ | tim10-1 conf | tim10 confirm
O=C(NCCC(=O)N(CCc1ccccc1)Cc1ccccc1)c1ccc(Br)cc1 | 10 | 1 | 0 | 9 | -2 | · | ·
COc1ccc(C(C)(C)C)cc1NC(=O)COC(=O)c1ccc([N+](=O)[O-])o1 | -84 | 1 | 53* | 40 | 3 | 3 | 92*
Cc1ccc(NC(=O)c2cc(S(=O)(=O)NCCC3=CCCCC3)ccc2F)cc1 | 42 | 2 | 50* | 54* | -3 | 41* | -12
Cc1ccc(C)c(NC(=S)NNC(=O)c2sccc2C)c1 | 7 | 1 | 22 | 12 | 0 | · | ·
CCOCc1c(C(=O)NC2=Nc3ccccc3NC(CC)=C2C(=O)OCC)oc2ccccc12 | 36 | -1 | 28 | 13 | -2 | · | ·
COc1ccc(OCC(=O)O/N=C(\N)Cc2ccc(Cl)cc2Cl)cc1 | 50 | 0 | 64* | 50* | -2 | 63* | 46*
Cc1ccc(-n2nc(C)c(Sc3ccccc3[N+](=O)[O-])c2N)cc1 | 48 | 1 | 44* | 44* | 0 | 34* | 33*
CC1=C/C(=N\OS(=O)(=O)c2ccccc2)C(C)=CC1=O | -109 | -11 | 91* | 87* | -6 | 80* | -13
CCn1c(=O)c(C(=O)CN(C)CC(=O)Nc2ccccc2Br)c(N)n(Cc2ccccc2)c1=O | 20 | 0 | 23 | 18 | -1 | · | ·
COC(=O)C/C=C/N(Cc1ccccc1OC)S(=O)(=O)CCl | 33 | 0 | 8 | -15 | -1 | · | ·
CC(=O)NCC(=O)OCc1ccc([N+](=O)[O-])cc1 | -5 | -2 | 8 | 7 | -4 | · | ·
CCn1nc(C)cc1-c1nnc(Sc2ncc([N+](=O)[O-])s2)n1C | 8 | -11 | 66* | 50* | -10 | 72* | 55*
CCNC(=S)N/N=C(\C)c1ccc2ccccc2c1 | 35 | 3 | 42* | 53* | -1 | 31* | 38*
CN(CCCNC(=O)c1cc2c(Cl)nc3ccccc3c2s1)Cc1ccccc1 | 11 | -2 | 53* | 43* | 3 | 41* | 44*
Cc1ccc(C(=O)Nc2ccc(S(=O)(=O)N3CCc4ccccc43)cc2)o1 | 47 | 0 | 49* | 52* | -3 | 33* | 43*
O=C(CS(=O)c1ccccc1[N+](=O)[O-])Oc1ccc(Br)cc1 (stereo not drawn) | 45 | -1 | 81* | 51* | -1 | 64* | 54*
CCOc1ccc(/C=C2\SC(N3CCc4ccccc4C3)=NC2=O)cc1 | 28 | 3 | 47* | 54* | -1 | 35* | 19
O=C(Cc1ccc(Br)cc1)NCc1ccccc1 | 0 | 1 | -8 | -5 | 0 | · | ·
Cn1c(SCc2c(Cl)cccc2Cl)nnc1-c1cccs1 | 44 | 5 | 48* | 48* | 6 | 35* | 34*
CCOC(=O)CN1C(=O)N[C@@H](c2cccc(C(F)(F)F)c2)[C@@H](C(=O)OC)[C@H]1C | 9 | -1 | -3 | 5 | 1 | · | ·
CCOC(=O)/C(C#N)=C/c1cc2ccccc2nc1N1CCOCC1 | 31 | 4 | 33 | 22 | 1 | · | ·
O=C(O)C(Cc1ccccc1)N=C(NS(=O)(=O)c1ccccc1)c1ccccc1 (stereo not drawn) | 7 | 0 | 2 | -12 | -3 | · | ·
Fc1ccc(C(c2nnnn2CCc2ccccc2)N2CCCc3ccccc32)cc1 (stereo not drawn) | -1 | 0 | 23 | 8 | -3 | · | ·
COc1cccc(CN(C(=O)/C=C/c2ccco2)C2CCS(=O)(=O)C2)c1 (stereo not drawn) | 4 | 0 | 4 | 11 | -2 | · | ·
CN1C/C(=C/c2ccsc2)C(=O)/C(=C/c2ccsc2)C1 | 32 | -2 | 54* | 49* | -1 | 31* | 33*
SMILES | tim23-1 inh | CHOP UPR activ | tim10-1 inh | TIM10 inh | XBP1 UPR activ | tim10-1 conf | tim10 confirm
Cc1ccc(-n2c(SCC(=O)NCc3ccco3)nc3sc4c(c3c2=O)CC(C)(C)SC4)cc1 | -21 | 0 | 18 | -21 | -1 | · | ·
CCOC(=O)C(C(=O)OCC)c1cc(Br)c2noc3c2c1C(=O)c1ccccc1-3 | 46 | -7 | 42* | 44* | -11 | 39* | 27
Cc1ccc(OCC(=O)O/N=C(\N)Cc2ccc(Cl)cc2)cc1 | 42 | -1 | 59* | 78* | 2 | 44* | -11
C=CCc1cccc(CNc2nc3ccccc3n2CCC)c1O | 40 | -3 | 42* | 45* | -2 | 14 | 36*
O=C(Nc1ccccc1)N1CCC(C(=O)N2CCCC(C(F)(F)F)C2)CC1 (stereo not drawn) | 3 | 1 | -13 | 7 | -5 | · | ·
O=C(NNC(=O)C1CCN(C(=O)Nc2ccccc2)CC1)c1ccc([N+](=O)[O-])cc1 | 5 | 0 | -12 | 7 | -1 | · | ·
COc1ccc(C2=NS(=O)(=O)N(C)C(C(=O)N3CCCCC3C)=C2)cc1 (stereo not drawn) | 23 | 0 | 17 | -4 | -3 | · | ·
COc1cc2nc(SCc3ccc(Cl)cc3Cl)n(Cc3cccs3)c(=N)c2cc1OC | 16 | -2 | 23 | 28 | -1 | · | ·
CCSc1ccccc1C(=O)N1CCCC1 | 1 | -1 | 0 | 11 | -1 | · | ·
COc1ccc(C)cc1NC(=O)COC(=O)c1ccc([N+](=O)[O-])o1 | 45 | -2 | 78* | 88* | -2 | 74* | -36
COc1ccc(/C=C/C(=O)c2cc(F)ccc2OC(=O)c2ccccc2)cc1OC | 48 | 3 | 52* | 48* | 22 | 48* | 3
CC(C)Cn1c(-c2csc3c2CCCC3)n[nH]c1=S | 40 | 1 | 48* | 44* | 0 | 20 | 40*
COc1cc2c(cc1OC)C(c1ccc(-c3ccc(Cl)cc3Cl)o1)=NCC2 | 45 | -1 | 51* | 48* | 2 | 27 | 36*
CCOc1ccc(NC(=O)Cn2sc3nc(C)cc(C)c3c2=O)cc1 | 9 | -1 | 83* | 46* | -2 | 90* | 88*
CCCn1c(/C=C/c2ccccc2)nc2ccccc21 | 45 | 3 | 42* | 42* | 8 | 23 | 28
CC1CC(C)CN(C(=O)COC(=O)CNC(=O)C23CC4CC(CC(C4)C2)C3)C1 (stereo not drawn) | 17 | 0 | 6 | 6 | 0 | · | ·
CC(C)[C@H](NC(=O)N1CCn2c1nc1ccccc12)C(=O)NCC1CCCO1 (stereo partly drawn) | -12 | -2 | -4 | -5 | -7 | · | ·
COc1ccc(/C(N)=N/OC(=O)c2ccc([N+](=O)[O-])c(C)c2)cc1OC | 46 | 0 | 65* | 49* | -1 | 71* | 36*
COc1ccc(CN2CC[C@@H](N3CCOCC3)[C@H](O)C2)cc1F | -2 | -1 | -15 | -11 | -6 | · | ·
